GSIS activator: GLuc luminescence reporter in INS-1E cells, primary screen for activators of glucose-dependent secretion of insulin; INS-1E GLuc reporter insulin secretion, 2-3 h; activation, % at 16.6 µM; actives 0.61% (n = 370,000);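 active = lowest replicate activation of at least 40%, so every replicate reaches that level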;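 note: 0% = median of neutral control wells and 100% = median of IBMX positive control wells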
AF4-AF9 inh: inhibitors of AF4 peptide binding to AF9, primary screen, biochemical, AlphaScreen, biotin-AF4 peptide, FLAG-AF9, single point | AID 651704, 2012 | inhibition, % at 10 µM | actives 0.47% (n = 350,000);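 active = every replicate reaching a set inhibition limit, whatever the replicate mean, cut at about 25% in these data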;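 note: 0% = plate neutral control median and 100% = total signal loss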
RAD52 inh: RAD52 DNA annealing inhibitors, primary screen, biochemical, FRET, single point, set 2 | DNA repair protein RAD52 homolog (Homo sapiens), P43351 | recombinant RAD52 DNA annealing, FRET fluorescence | inhibition, % at 18.7 µM | actives 0.46% (n = 360,000) | AID 651710, 2012;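 active = every replicate showing at least 50% inhibition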
RAD54 inh: inhibitors of human RAD54 branch migration, primary screen, biochemical, fluorescence, single point. inhibition, % at 10.4 µM. actives 0.14% (n = 360,000). RAD54 Holliday junction branch migration, FAM/BHQ fluorescence. DNA repair and recombination protein RAD54-like (Homo sapiens), Q92698;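 active = mean normalized replicate activity at least 40 and at least half of replicates scoring 40 or more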;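 note: 0% = median of neutral control wells and 100% = median of positive control wells; inhibitors cause a drop in the FAM fluorescence signal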
rRNA inh HTS: reduced GFP signal of wild-type E. coli, primary screen, bacterial rRNA inhibitor project, GFP/RFP fluorescence, OD600, single point; E. coli WT GFP vs humanized-ribosome RFP mutants, 24 h; hits give low values; DMSO median 0, no signal -100; GFP signal change (wild-type ribosome), % (test concentration not listed); actives 1.6% (n = 350,000); AID 720706, 2013;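 active = significant combined selectivity score with lowered wild-type GFP, culture density cut under 30%, mutant RFP and density less affected; inactive = any of these conditions unmet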
E-sel inducer: E-selectin induction in HUVECs, primary screen, imaging, HUVEC, immunofluorescence imaging, single point; P16581; normalized: neutral wells 0, TNF-alpha wells 100; activation, % at 7.58 µM; actives 0.37% (n = 260,000);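 active = mean E-selectin-positive cell signal at least 10% of the positive control, reached in at least 60% of replicates, without over 20% cell loss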
Target sequence (P16581 whole entry, looked up): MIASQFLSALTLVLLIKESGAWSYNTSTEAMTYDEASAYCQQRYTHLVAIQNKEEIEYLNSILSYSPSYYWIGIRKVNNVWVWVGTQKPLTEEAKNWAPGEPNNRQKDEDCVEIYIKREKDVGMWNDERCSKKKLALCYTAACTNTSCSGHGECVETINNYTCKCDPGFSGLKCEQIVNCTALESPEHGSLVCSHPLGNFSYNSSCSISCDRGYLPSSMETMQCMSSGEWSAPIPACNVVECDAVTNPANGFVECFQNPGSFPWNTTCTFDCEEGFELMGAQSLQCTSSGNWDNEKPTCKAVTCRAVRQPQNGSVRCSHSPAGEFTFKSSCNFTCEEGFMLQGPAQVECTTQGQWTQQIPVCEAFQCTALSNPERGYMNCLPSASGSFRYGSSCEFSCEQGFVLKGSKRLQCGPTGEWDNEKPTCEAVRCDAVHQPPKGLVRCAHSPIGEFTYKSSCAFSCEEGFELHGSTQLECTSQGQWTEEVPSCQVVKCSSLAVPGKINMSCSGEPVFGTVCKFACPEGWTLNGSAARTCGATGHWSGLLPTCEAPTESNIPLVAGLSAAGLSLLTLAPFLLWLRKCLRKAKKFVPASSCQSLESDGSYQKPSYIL
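Read-out: % PE-positive cells | Test system: HUVEC | Doses: One compound dose added by pin transfer | Buffer or medium: EGM-2 over gelatin coat | Signal: Immunofluorescence imaging | Benchmarks: TNF-alpha, DMSO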
An asterisk follows results filed as active; nt = no result given; ! = not active in a repeat. The list is not random: actives were taken first. Their share in the collection is about 2.6%.

SMILES | GSIS activator | AF4-AF9 inh | RAD52 inh | RAD54 inh | rRNA inh HTS | E-sel inducer
COc1ccc(NC(=O)N(C)C[C@H]2Oc3ccc(NC(=O)CCC(F)(F)F)cc3CC(=O)N([C@@H](C)CO)C[C@H]2C)cc1 | 6 | 0 | 7 | -10 | 1 | 0
C[C@@H]1CCCCO[C@@H](CN(C)C)[C@H](C)CN([C@H](C)CO)C(=O)c2cc(NC(=O)Nc3ccc(C(F)(F)F)cc3)ccc2O1 | 14 | 7 | 50* | 4 | -59 | nt
CCN(c1cccc2ccccc12)S(=O)(=O)c1ccc(Cl)nc1 | 3 | -26 | -4 | 4 | -22* | nt
CCOC(=O)Cn1c(=O)oc2cc(S(=O)(=O)N(C)c3ccc(OC)cc3)ccc21 | -6 | -3 | -45 | 5 | -8 | 0
CC(C)Oc1cccc(C(=O)C2CCCN(C(=O)c3cc(C4CC4)[nH]n3)C2)c1 (centres undefined) | -6 | 1 | -7 | 5 | -5 | nt
COc1cc(CN2C[C@@H]3N[C@H](C2)C3c2ccc(-c3ccccc3C)cc2)cc(OC)c1 (some centres undefined) | 2 | 27*! | 64* | nt | -56 | -1
C#CCOCCOCCOCCNc1nc(N2CCN(C(=O)[C@H](CC(N)=O)n3cc(C(N)[C@@H](C)CC)nn3)CC2)nc(N2CCN(C(=O)[C@H](CCCCN)n3cc([C@@H](N)CC(N)=O)nn3)CC2)n1 (some centres undefined) | 9 | 10 | 24 | -25 | 6 | 1
O=C(Nc1cccnc1Cl)C1=NN(c2ccccc2)C(=O)CC1 | 48* | 1 | -5 | -13 | -6 | nt
COc1ccc(NS(=O)(=O)c2ccc(Cl)c(NC(=O)c3ccccc3F)c2)cc1 | nt | -11 | -10 | -19 | -13* | 0
O=C(Nc1nnc(C2=COCCO2)o1)c1ccc(Cc2ccccc2)cc1 | 2 | -1 | -9 | nt | -46* | 1
COc1ccc(N2CCN(c3nc(=S)n(-c4ccccc4)c(C)c3C(C)=O)CC2)cc1 | -5 | nt | -59 | 5 | -1 | nt
CC(O)CNCCCOc1ccc(Cl)cc1C(C)(C)C (centres undefined) | -25 | 4 | 19 | nt | -41* | -1
C[C@@H]1CN([C@@H](C)CO)C(=O)c2cc(NC(=O)Nc3cccc4ccccc34)ccc2O[C@H]1CN(C)C(=O)Nc1ccc2c(c1)OCO2 | 3 | 2 | -10 | -3 | -6 | 17
Cc1ccc(S(=O)(=O)CC(=O)c2cc(C)c(O)c(C)c2)cc1 | -6 | -4 | -16 | -3 | -24* | 0
CN1[C@@H]2c3ccc(-c4cccc(F)c4)c(=O)n3C[C@H]1[C@H](CO)[C@H]2C(=O)NCc1ccccc1 | 8 | -2 | 9 | -9 | -4 | 0
C[C@@H]1CN([C@@H](C)CO)C(=O)c2cc(-c3ccncc3)cnc2O[C@@H]1CN(C)C(=O)c1ccc(F)cc1 | 36 | -20 | 17 | 12 | 6 | 0
COc1ccc(CN(C)C[C@@H]2OCCCC[C@H](C)Oc3ccc(NC(=O)CCC(F)(F)F)cc3C(=O)N([C@@H](C)CO)C[C@H]2C)cc1 | -1 | -1 | 8 | -1 | -1 | 0
C[C@@H]1CN([C@@H](C)CO)C(=O)c2cccc(NC(=O)C3CCOCC3)c2O[C@@H]1CN(C)Cc1ccncc1 | 5 | 44* | -2 | -1 | 0 | 228*
CN(C)c1cccc(C(=O)OCC(=O)N2CCc3ccccc3C2)c1 | -6 | 1 | -11 | nt | -30* | nt
Cc1ccc(S(=O)(=O)N(Cc2cccnc2)Cc2cc3ccccc3[nH]c2=O)cc1 | 8 | 29* | -5 | -2 | -7 | 0
COc1ccc(OC2C(=O)N(Cc3ccc(F)cc3)C2c2cc(OC)c(OC)c(OC)c2)cc1 (centres undefined) | 4 | nt | nt | nt | nt | nt
Cc1ccccc1S(=O)(=O)N1C[C@@H](O)COC[C@@H]2O[C@H](CC(=O)NCCc3ccccc3)CC[C@H]21 | 1 | 0 | -12 | 2 | 2 | 0
O=C(CCN1CCN(c2ccccc2)CC1)c1ccc(Cl)cc1 | 11 | -4 | 2 | 12 | 2 | nt
Cc1cc(C)nc(SCC(=O)Nc2sc3c(c2C#N)CCC(C)C3)n1 (centres undefined) | nt | nt | nt | -5 | nt | nt
CC(C)c1csc2nc3n(c(=O)c12)CCCCC3 | 15 | -1 | -3 | -6 | -33* | -2
SMILES | GSIS activator | AF4-AF9 inh | RAD52 inh | RAD54 inh | rRNA inh HTS | E-sel inducer
CC(=O)N(C)C[C@H]1Oc2c(cccc2N(C)C)C(=O)N(C)C[C@@H]1C | 2 | nt | nt | nt | 0 | nt
Cc1ccc(-c2cn(-c3ccc(OC(F)F)cc3)c3[n+]2CCCCC3)cc1 | -62 | -3 | -2 | -5 | -36* | 0
COc1ccc(-c2ccc3c(c2)[C@@H]2[C@@H](CCN2Cc2ccccc2F)[C@H](CO)N3)cc1 | 16 | 26* | 42 | nt | -33 | 1
C[C@H]1CN([C@@H](C)CO)C(=O)c2cccc(NC(=O)c3ccncc3)c2O[C@@H]1CN(C)Cc1ccc(C(=O)Nc2ccccc2N)cc1 | -1 | 14 | -16 | -4 | 2 | 58*
COc1ccc(-c2ccc(SCC(=O)NCc3ccco3)nn2)cc1OC | 62* | nt | nt | nt | nt | nt
N=C1/C(=C/c2coc3ccccc3c2=O)C(=O)N=C2SC(c3ccco3)=NN12 | nt | nt | nt | -62 | nt | nt
COc1ccccc1-c1ccc(C2[C@H]3CNC[C@@H]2N3Cc2cc(-c3ccccc3)on2)cc1 (some centres undefined) | -2 | 1 | 54* | nt | -54 | 0
O=C(c1cnccn1)N1CC(=O)N2[C@@H](CO)[C@@H](c3ccc(C#CCC4CCCC4)cc3)[C@@H]2C1 | -6 | 1 | -20 | nt | -4 | 1
O=C(Nc1cccc(Cl)c1)Nc1nccs1 | nt | nt | nt | -2 | nt | nt
CC(C)(Cc1ccc(O)cc1)NC(=O)CC(=O)N/N=C/c1ccc([N+](=O)[O-])cc1 | 16 | 0 | -7 | nt | -17* | nt
C[C@@H]1CN([C@@H](C)CO)C(=O)c2cccc(NC(=O)C3CC3)c2O[C@@H]1CN(C)S(=O)(=O)c1ccc(Cl)cc1 | -1 | -3 | 3 | 10 | -5 | -1
O=C(c1cccs1)N(Cc1cccc(F)c1)C1CCS(=O)(=O)C1 (centres undefined) | 46* | 1 | -5 | 6 | 8 | nt
Fc1ccccc1-c1nnc2ccc3ccccc3n12 | 53* | -11 | -6 | 3 | 6 | 0
NNC(=O)c1[nH]c2ccc(Br)cc2c1-c1ccccc1 | 10 | -6 | -21 | nt | -26* | 1
CO[C@H](CN(C)C(=O)c1ccccc1F)[C@H](C)CN([C@H](C)CO)S(=O)(=O)c1ccc(Cl)cc1 | 6 | 0 | -16 | -7 | 1 | 0
COC(=O)C[C@@H]1C=C[C@@H](NC(=O)c2ccccc2)[C@H](CO)O1 | -7 | 0 | 5 | 2 | 0 | 0
O=C(COC(=O)c1ccccc1C(=O)c1ccc(Cl)cc1)NCCc1ccccc1 | -19 | -1 | -14 | 8 | -29* | 0
Clc1cccc(Cl)c1/C=N/Nc1c(Cl)cncc1Cl | 7 | 1 | 1 | nt | -16* | 1
